High-throughput results deposited in PubChem BioAssay by several laboratories.
LEDGF integ inh: blocks HIV-1 LEDGF/p75-dependent DNA integration; AID 743269; 370,000 compounds, 0.64% hits; inhibition, % at 3.7 µM; TR-FRET IN-LEDGF/p75 DNA integration, Eu/Cy5;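 active means inhibition above the screen-wide mean plus 3 SD, cut at about 13% in these data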;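 further: signal is the Cy5 over europium emission ratio at 671 and 618 nm; 0% = plate median of compound wells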
MBD2 DNA inh: MBD2-methylated oligo binding inhibition. Q9UBB5. TR-FRET, MBD2 binding to methylated oligonucleotide. inhibition, % at 4.4 µM. 370,000 compounds, 0.31% hits. AID 686964; in the data active means inhibition above about 13%
NSD2 HMT inh: NSD2 (human) methyltransferase inhibition | O96028 | NSD2 peptide methylation, AlphaScreen, 120 min | inhibition, % at 12.5 µM | 310,000 compounds, 0.54% hits; in the data active means inhibition above about 50%
CASP6 VEID inh: inhibitors of human caspase-6; P55212; purified caspase-6, Z-VEID-R110 cleavage fluorescence; inhibition, % at 12.5 µM; 350,000 compounds, 0.53% hits; AID 686996;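 active means mean inhibition across replicates at least about 35%, with every replicate also reaching that limit, limit read from the data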;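 further: 0% = median of neutral control wells and 100% = no fluorescence left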
Target sequence (P55212 24-179 limits assumed): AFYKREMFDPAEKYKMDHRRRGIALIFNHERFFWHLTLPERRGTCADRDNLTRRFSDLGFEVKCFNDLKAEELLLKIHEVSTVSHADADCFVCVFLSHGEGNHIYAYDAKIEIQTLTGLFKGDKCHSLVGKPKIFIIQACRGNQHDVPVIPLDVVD
Target sequence (P55212 194-293 limits assumed): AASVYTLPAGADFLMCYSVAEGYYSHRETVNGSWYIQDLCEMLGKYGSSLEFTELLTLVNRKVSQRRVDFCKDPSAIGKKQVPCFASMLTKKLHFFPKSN
UHRF1 MBD2 ctr: blocks human UHRF1 binding to methylated DNA. 370,000 compounds, 0.75% hits. AID 687016. UHRF1 binding to methylated oligo, TR-FRET. inhibition, % at 4.4 µM; in the data active means inhibition above about 21%;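 further: UHRF1 SRA domain binding a hemimethylated CpG hairpin DNA probe; 0% = median of test compound wells and 100% = reference inhibitor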
TDP2 absorb: TDP2 (human) inhibition, absorbance primary screen; O95551; recombinant TDP2, T5PNP hydrolysis, p-nitrophenol absorbance 415 nm; inhibition, % at 12.8 µM; 370,000 compounds, 0.34% hits;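 active means inhibition above the mean of all tested compounds plus 3 SD, set per campaign, cut at about 25% in these data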;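 further: 0% = DMSO with enzyme and 100% = buffer with substrate but no TDP2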
Target sequence (O95551 whole entry, looked up): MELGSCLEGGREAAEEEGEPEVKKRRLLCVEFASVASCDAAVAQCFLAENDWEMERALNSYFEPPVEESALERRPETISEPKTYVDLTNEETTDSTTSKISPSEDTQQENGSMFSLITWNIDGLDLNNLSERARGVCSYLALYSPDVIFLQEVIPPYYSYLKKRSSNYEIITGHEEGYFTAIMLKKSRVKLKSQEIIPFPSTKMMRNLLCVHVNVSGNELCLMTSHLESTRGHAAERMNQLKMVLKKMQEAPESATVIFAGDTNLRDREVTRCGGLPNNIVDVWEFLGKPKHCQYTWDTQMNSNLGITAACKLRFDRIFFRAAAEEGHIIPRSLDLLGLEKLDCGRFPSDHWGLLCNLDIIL
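Test system: Human TDP2 enzyme | Reagent: 5 mM T5PNP | Compound dosing: 12.8 µM single point, 1% DMSO | Incubation: Enzyme reaction with compound for 2 h at 37 °C | Technique: p-Nitrophenol epi absorbance | Read-out: % inhibition relative to enzyme-containing and enzyme-free wells | Benchmarks: High control without enzyme, low control DMSO plus TDP2 | Replicates: Singlicate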
Alpha artifact: interferes with AlphaScreen signal, flagging NSD2 false positives. 1,500 compounds, 9.4% hits. shares compounds with NSD2 HMT inh. AlphaScreen artifact counterscreen, preloaded methylated H4 peptide. AC35, µM (top dose mostly 10 µM), inactives show at the top dose activity change, negative = signal loss; call rule not given here
* = called active by the depositor; / = no result shown. This is a sample that favours compounds with a hit; in the whole collection about 1.9% have one here.

SMILES	LEDGF integ inh	MBD2 DNA inh	NSD2 HMT inh	CASP6 VEID inh	UHRF1 MBD2 ctr	TDP2 absorb	Alpha artifact
Oc1cccc(C=NCc2ccccc2)c1	-0.1	-3.3	159.4*	/	-1.6	5.9	9.2%
O=C(Nc1ccccc1F)N1CC(=O)N2[C@H](CO)[C@@H](c3ccc(C#Cc4ccc(F)cc4)cc3)[C@H]2C1	/	/	/	0.6	/	/	/
CC(C)(C)c1cc[n+](C2=C([O-])c3ccccc3C(=O)/C2=N\S(=O)(=O)c2ccccc2)cc1	-3.0	1.0	62.9*	6.6	0.1	9.1	-2.8%
COC(=O)[C@]1(Cc2ccccc2)N[C@H](CN(C)S(=O)(=O)c2ccc(C(F)(F)F)cc2)[C@@H]2C(=O)N(Cc3ccccc3)C(=O)[C@@H]21	-4.9	1.2	/	4.5	0.7	0.6	/
COc1ccc(CN(C(=O)c2cccc(OC)c2)C2CCS(=O)(=O)C2)cc1 (configuration not stated)	2.9	-1.9	52.0*	-0.8	-1.3	2.2	-2.6%
CC(C)NC(=O)N[C@H]1CC[C@@H](CCN)O[C@H]1CO	/	/	/	-1.9	/	/	/
CNC[C@H]1Oc2c(N)cccc2C(=O)N([C@H](C)CO)C[C@@H]1C	/	/	/	2.3	/	/	/
Cc1ccccc1S(=O)(=O)N1C[C@@H](O)COC[C@H]2O[C@H](CC(=O)O)CC[C@@H]21	/	/	/	-1.6	/	/	/
CO[C@@H]1CC[C@H]2CCN(C)C(=O)[C@H](C)[C@H](OC)CN(C)C(=O)c3cccc(C#N)c3OC[C@@H]1O2	/	/	/	-29.4	/	/	/
Cc1noc(C)c1S(=O)(=O)Nc1ccc2c(c1)C(=O)N([C@H](C)CO)C[C@@H](C)[C@@H](CN(C)C(=O)NC(C)C)O2	/	/	/	2.4	/	/	/
COc1ccc(NS(=O)(=O)c2cccc(C(=O)N3CCCCCC3)c2)cc1	-4.1	0.5	64.5*	-155.0	0.3	4.4	-4.8%
Cc1ccc(CSc2nc3c(c(=O)[nH]2)C(c2ccncc2)C2=C(CCCC2=O)N3)cc1 (configuration not stated)	-3.6	1.2	126.7*	/	-2.5	3.2	-1.2%
Cc1ccc(-c2cc(C(=O)N/N=C/c3ccccc3)n[nH]2)o1	0.8	1.6	121.9*	-0.6	-2.1	3.8	-2.8%
COc1ccc(C(CCNCc2ccc(N(C)C)cc2)c2ccccc2)cc1 (configuration not stated)	-2.8	1.3	14.8	2.0	0.3	-2.4	/
C[C@@H]1CCCCO[C@H](CN(C)S(=O)(=O)c2ccccc2)[C@@H](C)CN([C@@H](C)CO)C(=O)c2cc(NS(C)(=O)=O)ccc2O1	/	/	/	-1.1	/	/	/
COc1ccc(C#Cc2ccc3c(c2)[C@@H]2[C@@H](CCN2S(=O)(=O)c2ccccc2C)[C@@H](CO)N3C)cc1	/	/	/	-2.4	/	/	/
O=[N+]([O-])c1cccc(NC(=S)N2CCOCC2)c1	-3.5	1.7	85.1*	3.8	-2.0	-1.1	-1.5%
O=C(Nc1ccccc1C(=O)O)c1cncc(Br)c1	2.4	-0.6	68.3*	/	0.4	7.8	-10.3%
O=C(Nc1cccnc1)c1ccc(COc2ccccc2Cl)o1	-5.1	0.1	126.7*	/	0.3	-8.0	-1.3%
O=C(CCN1CCCCC1)N[C@@H]1CC[C@@H](CCn2cc(-c3cccc(F)c3)nn2)O[C@@H]1CO	/	/	/	0.2	/	/	/
C[C@@H](NC(=O)C[C@H]1CC[C@@H](NS(=O)(=O)c2cccc(F)c2)[C@H](CO)O1)c1ccccc1	/	/	/	-5.2	/	/	/
C[C@@H]1CCCCO[C@H](CN(C)C(=O)Nc2ccc(F)cc2)[C@H](C)CN([C@@H](C)CO)C(=O)c2cc(NC(=O)Cc3ccccc3)ccc2O1	/	/	/	1.0	/	/	/
O=C1C(NS(=O)(=O)c2ccc(Br)cc2)=C(N2CCCCC2)C(=O)c2ccccc21	-5.2	-7.8	57.8*	1.6	-6.8	-7.7	2.35µM*
CCN(CC)C1CCN(c2nc3nonc3nc2NCCOC)C1 (configuration not stated)	-7.3	3.9	75.2*	-1.7	4.0	-3.2	-1.7%
Cc1ccc(-n2cccc2/C=C2/C(=N)N3C(=NC2=O)SN=C3S(C)(=O)=O)cc1Cl	9.1	-0.8	126.6*	/	6.4	-22.4	-9.1%
SMILES	LEDGF integ inh	MBD2 DNA inh	NSD2 HMT inh	CASP6 VEID inh	UHRF1 MBD2 ctr	TDP2 absorb	Alpha artifact
COc1cccc(C#Cc2ccc3c(c2)O[C@@H](CN(C)C(=O)c2ccccn2)[C@@H](C)CN([C@@H](C)CO)S3(=O)=O)c1	/	/	/	-2.2	/	/	/
CCC(=O)N1[C@@H]2c3ccc(C4=CCCCC4)c(=O)n3C[C@H]1[C@H](CO)[C@H]2C(=O)N[C@H](C)c1ccccc1	/	/	/	3.6	/	/	/
COc1ccc(C)cc1COC(=O)c1[nH]c(C)c(C(C)=O)c1C	1.4	0.0	54.6*	-0.5	-2.6	12.3	-1.7%
CC1=C(C(=O)N(C(C)C)C(C)C)CC(CC(=O)NCCN2CCOCC2)C(=O)N1CCCN1CCCC1=O (configuration not stated)	3.2	2.0	/	1.0	7.4	-4.9	/
Clc1ccc(-c2ccc(-c3nn4c(-c5ccco5)nnc4s3)o2)cc1	6.4	-1.6	1.5	/	-1.6	8.3	/
Oc1ccc(-c2ccccc2F)c2cccnc12	5.6	-2.3	/	/	-4.3	7.6	/
Clc1cccc(N2CCN(CCCN3CCN(c4ccccc4)CC3)CC2)c1	-2.1	6.1	52.5*	-2.0	0.0	-1.8	-16.7%
CC1(C)NC(=O)N(CCCOc2ccccc2Br)C1=O	2.8	-2.4	69.6*	/	1.5	-8.4	-2.1%
Cc1ccc(SC2=C(Sc3ccc(C)cc3)C(=O)c3ccccc3C2=O)cc1	-1.2	-3.0	10.6	-4.2	-0.1	17.6	/
Cc1cc(S(=O)(=O)NCc2cccnc2)ccc1F	-8.8	6.8	58.6*	-1.1	7.1	-0.5	-5.3%
Fc1ccc(/C=N/Nc2nn[nH]n2)cc1	2.9	7.3	0.7	0.1	-1.4	-3.4	/
CC(=O)N1CCN(c2ccccc2NC(=O)c2ccc3ccccc3c2)CC1	-2.4	4.2	53.5*	2.3	1.6	-10.5	-0.9%
O=C(O)CC1S/C(=N/N=C/c2ccc(-c3ccc(Cl)cc3[N+](=O)[O-])o2)NC1=O (configuration not stated)	1.1	-3.0	60.4*	/	-4.9	-8.3	-7.8%
COc1cc(/C=N/n2c(C)nnc2C)cc(OC)c1OC	0.2	-3.6	82.7*	/	0.3	-2.0	-2.0%
CCN1CCCCC(=N/O)/C(=N/O)CCCC1	1.8	0.7	71.1*	-0.1	5.8	3.0	3.5%
O=C1c2ccccc2C(=O)N1CCC(c1ccc(F)cc1)c1ccco1 (configuration not stated)	1.0	5.0	118.9*	/	2.5	-15.2	-1.8%
CC(C)[n+]1ccn(C2=C([O-])c3ccccc3C(=O)/C2=N\S(=O)(=O)c2ccccc2)c1	3.0	-14.6	95.9*	35.2*	-7.2	20.2	3.6%
C[C@@H]1CCCCO[C@@H](CN(C)C(=O)C2CCCCC2)[C@H](C)CN([C@H](C)CO)C(=O)c2cc(NC(=O)Nc3ccccc3)ccc2O1	/	/	/	-1.2	/	/	/
Fc1cccc(F)c1/C=C/c1ccc2ccccc2n1	-2.6	2.7	-1.4	/	0.2	9.5	/
